# An excerpt weighted towards active compounds, which were near 2.3% of everything screened.
# XiGFP reactiv = X-chromosome reactivation activator; activation, % at 7.58 µM; actives 0.055% (n = 360,000); AID 743238; XiGFP mouse fibroblasts, % GFP-positive cells imaging, 3 d; cells co-treated with 5-aza-dC sensitizer; scaled so ellipticine positive control = 100%;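 active = mean normalized replicate activation at least 10% and every replicate at or above 10%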
#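 Assay system – SV40-immortalized XiGFP fibroblast cells, line 68-5-11 · Buffer or medium – DMEM supplemented with 5-aza-dC as sensitizing agent · Dosing – one concentration, pinned · Benchmarks – positive control ellipticine, 6 µM final · Times – 3 days compound exposure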
# TWEAK-Fn14 inh = inhibitors of TWEAK-Fn14 interaction signaling | TWEAK-stimulated Fn14 reporter cells, luciferase luminescence, 8 h | inhibition, % at 10 µM | actives 2% (n = 360,000); in the data active = inhibition above about 50%
# FN deposition inh = fibronectin deposition inhibition; AH1F fibroblasts, Alexa488-fibronectin deposition fluorescence, overnight; inhibition, % at 12.6 µM; actives 0.086% (n = 350,000); AID 743247;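 active = mean inhibition across replicates of 30% or more, regardless of how many single replicates reach that level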
#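 Material: AH1F fibroblasts assembling fluorescent fibronectin matrix; amount: 10000 AH1F cells/well; medium: DMEM, 2% serum; reagent: Alexa488-fibronectin, 24 nM final in well; dosing: single compound dose, delivered by pin transfer; incubation: 1 h adhesion, overnight exposure; detection: fluorescence after three HBSS washes, excitation 485 nm, emission 525 nm; measure: fibronectin deposition inhibition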
# LGR2 inh = inhibitors of bursicon-induced Drosophila LGR2 receptor cAMP signaling; HEK293 LGR2, CRE-luciferase, bursicon-stimulated, 4 h; inhibition, % at 9.99 µM; actives 0.35% (n = 380,000); AID 720647;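 active = drop in luminescence signal, shown as inhibition above about 50% in the replicate tests, limit read from the data, passing the limit was not always enough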;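 note: agonist challenge used bursicon conditioned medium at about half maximal strength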
# EWS-Fli block = inhibitors of EWS/Fli oncoprotein transcriptional activity. A673 NR0B1-luciferase reporter, viability-normalised. inhibition, % at 12.6 µM. actives 0.67% (n = 350,000);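 active = mean inhibition of at least 50% after viability correction, with every replicate also passing that limit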;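 note: firefly luciferase signal divided by Alamar Blue viability fluorescence both relative to DMSO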
# TROY NFkB inh = TROY signaling inhibition; actives 0.98% (n = 360,000); inhibition, % at 10 µM; Q293 LMP1-TROYcd NF-kB luciferase reporter, 4 h;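 active = compounds whose plate-normalised and pattern-corrected inhibition of the luciferase reporter signal at the single screening dose is 50% or more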
# A number is an active result; – = inactive; ? = inconclusive; · = no result shown.
SMILES,XiGFP reactiv,TWEAK-Fn14 inh,FN deposition inh,LGR2 inh,EWS-Fli block,TROY NFkB inh
O=C(NC1CCCC1)[C@H]1[C@H](CO)[C@H]2Cn3c(ccc(-c4ccccc4)c3=O)[C@@H]1N2CC1CC1,–,·,·,–,–,·
C[C@@H]1CN([C@@H](C)CO)C(=O)Cc2cc(N(C)C)ccc2O[C@@H]1CN(C)C(=O)Nc1ccc2c(c1)OCO2,–,·,–,–,–,·
CO[C@H]1CN(C)C(=O)c2ccc(NC(=O)c3nc4ccccc4s3)cc2OC[C@H](C)N(Cc2ccncc2)C[C@H]1C,–,·,–,–,–,·
O=C(Cc1ccccn1)N[C@@H]1CC[C@@H](CCn2cc(-c3ccc(F)cc3)nn2)O[C@H]1CO,–,·,–,–,·,·
CO[C@H]1CN(C)C(=O)c2cc(NC(=O)c3cc(C)on3)ccc2OC[C@@H](C)NC[C@@H]1C,–,·,–,–,–,·
CC(C)NC(=O)Nc1ccc2c(c1)CC(=O)N([C@H](C)CO)C[C@@H](C)[C@@H](CN(C)C(=O)Nc1cccc3ccccc13)O2,–,·,·,–,–,·
Cc1nc2c(C(=O)NCCC(C)C)c[nH]n2c(=O)c1Cl,–,–,–,–,·,–
Cc1cccc(NC(=S)N2CCN(c3cc(C)ccc3C)CC2)c1,–,–,–,–,·,–
CC(=O)Nc1ccc(C(=O)OCC(=O)c2cccc([N+](=O)[O-])c2)cc1,–,–,·,–,–,–
COc1ccc2cnn(CCOc3ccccc3)c(=O)c2c1OC,·,51,·,·,·,–
CC(C)(C)n1ncc2c(=O)n(CC(=O)N3CCc4ccccc43)cnc21,·,59,·,·,·,60
CC(=O)/C(N=Nc1cc2c(c([N+](=O)[O-])c1C)C(C)(C)CC2(C)C)=C(\C)O,–,96,–,·,–,81
O=C1N[C@@H](c2ccccc2)COC(=O)[C@@H](Cc2ccc(F)cc2)CC/C=C/C[C@@H]1CC(=O)N(CCO)Cc1ccccc1,–,60,·,–,–,–
CC(=O)c1ccc(NC(=S)Nc2cccc3cnccc23)cc1,–,60,·,–,–,–
CC(C)(C)C(=O)Nc1ccc(C(=O)Nc2cccc(Oc3ccc(C(=O)O)c(C(=O)O)c3)c2)cc1,–,–,–,–,–,–
CCOC(=O)c1sc(N(Cc2ccccc2)C(=O)CCl)nc1C,–,–,–,–,57,–
CC(=O)c1ccc(NC(=O)Nc2ccncc2)cc1,–,58,–,–,–,–
Cc1ccc2c(c1)Cc1nc3ccccc3nc1-2,–,70.3,–,–,–,–
CO[C@H]1CN(C)C(=O)c2ccc(NC(=O)C3CC3)cc2OC[C@H](C)N(C(=O)C2CCCCC2)C[C@@H]1C,–,·,–,·,·,·
CCNC(=O)C[C@@H]1CC[C@H]2[C@@H](COC[C@H](O)CN2C(=O)CC)O1,–,·,–,–,–,·
Cc1cc(NCCCN2CCOCC2)n2ncc(-c3ccc(Cl)cc3)c2n1,·,–,–,·,·,–
Cc1cc(N2CCN(C)CC2)nc2ccc(NC(=S)NCCC(C)C)cc12,–,–,–,–,–,54
CC1Cc2ccccc2N1C(=O)COC(=O)c1ccccc1NCCO (stereo unspecified),–,57.1,–,–,–,–
O=C(CCl)N(c1ccccc1)c1c[nH]c2ccccc12,·,69.4,·,·,·,–
COc1ccc(Cn2c(O)c(C=Nc3ccccc3C(=O)O)c3ccccc3c2=O)cc1,–,–,–,–,–,52.0
SMILES,XiGFP reactiv,TWEAK-Fn14 inh,FN deposition inh,LGR2 inh,EWS-Fli block,TROY NFkB inh
COCCOC(=O)N1C(=O)[C@@]2(c3ccccc31)[C@H](c1ccccc1OCCO)N1[C@H](c3ccccc3)[C@H](c3ccccc3)OC(=O)[C@H]1[C@@H]2C(=O)NC[C@H](O)c1ccccc1,·,·,·,·,–,·
COc1ccc(OC)c(-c2nnc3n2N=C(c2ccc(OC)c(OC)c2)CS3)c1,–,–,–,–,56,–
CCC(=O)N1C[C@H](C)[C@@H](OC)CN(C)C(=O)c2ccc(NC(=O)C3CCOCC3)cc2OC[C@@H]1C,–,·,·,–,–,·
CC(C)N1C(=O)S/C(=C/c2ccc(Sc3nc4ccccc4[nH]3)o2)C1=O,–,89.3,–,–,–,58.8
CO[C@H]1CN(C)C(=O)c2cc(NC(C)=O)ccc2OC[C@H](C)N(C(=O)c2ccc(F)cc2)C[C@H]1C,–,·,–,–,–,·
C#CCOC(=O)CN1C(=O)c2cccc3cccc(c23)C1=O,–,–,–,–,–,–
O=C1N[C@@H](Cc2ccccc2)COCn2nncc2CC[C@@H]1Cc1ccccc1,–,·,–,–,–,·
CCOC(=O)c1c(C)[nH]c(C2=NNC(=NC3CC3)SC2)c1C,·,85,·,·,·,84
O=C1CN(S(=O)(=O)Cc2ccccc2)C[C@@H]2[C@@H](c3ccc(C#CC4CC4)cc3)[C@@H](CO)N12,–,·,–,–,–,·
Cc1ccc(C2CN=NC23CCc2ccccc2C3=O)cc1 (stereo unspecified),·,55,–,·,·,–
COC(=O)c1sccc1N/N=C/c1ccc(OC)c(OC)c1OC,–,–,–,–,–,–
O=C(Nc1ccccc1)c1ccc(F)c(S(=O)(=O)N2CCOCC2)c1,·,–,–,·,·,–
CC1CCN(CC2C(=O)O[C@@H]3C[C@@]4(C)CCC[C@H](C)C4=C[C@H]23)CC(C)(C)C1 (stereo partly specified),–,55,–,–,–,–
CN1C(=O)c2cc(NC(=O)c3cccs3)ccc2OC[C@@H]2O[C@H](CC(=O)O)CC[C@@H]21,–,·,–,–,–,·
COc1ccc(C(=O)c2c(C(F)(F)F)oc3c2C(=O)c2ccccc2C3=O)cc1,·,71.1,·,·,·,–
O=C1[C@H](Oc2ccccc2)[C@@H](c2ccccc2)N1c1ccncc1,–,65.0,–,65.9,–,56.4
Oc1ccc(Cl)cc1Sc1cc(Cl)ccc1O,–,72.7,–,·,–,62.2
COc1ccc(NC(=O)NC[C@H]2CC[C@H]3[C@H](CN3Cc3ccccc3C(=O)O)O2)cc1,·,·,·,·,–,·
Cc1cnc(NC(=O)c2sc3ccccc3c2Cl)s1,–,85,–,?,72,–
Cc1noc(C)c1NC(=O)Nc1ccc2c(c1)C(=O)N([C@H](C)CO)C[C@@H](C)[C@@H](CN(C)S(=O)(=O)c1ccccc1)O2,–,·,·,–,–,·
O=C(CCN1C(=O)/C(=C/c2ccccc2Cl)SC1=S)Nc1cccnc1,–,–,–,–,–,57
CCCc1cc(-c2[nH]ncc2-c2ccc3c(c2)OCCCO3)c(O)cc1O,·,–,–,·,·,–
CCOC(=O)C(C)N1C(=O)S/C(=C\c2ccc(-c3ccccc3C(=O)O)o2)C1=O (stereo unspecified),–,–,–,–,–,–
CC1=NN(c2ccccc2)C(=O)/C1=C/C=C/C=C/N(C)C,–,–,–,–,–,–
CS(=O)(=O)N1C[C@@H]2C(c3ccc(Br)cc3)[C@H](C1)N2CC(F)(F)F (stereo partly specified),–,·,–,·,·,·
CCC(C)NC(=O)c1c(N)n(/N=C/c2ccccn2)c2nc3ccccc3nc12 (stereo unspecified),·,64,–,–,·,–

# Screening data: PubChem BioAssay, several laboratories
